Only some compounds are listed: those with a hit (about 2.9% of all), similar ones and a draw of the others.
ADAM10 inh = human ADAM10 inhibitors, primary screen, biochemical, QFRET, HTS; actives 0.62% (n = 370,000); inhibition, % at 7 µM; Disintegrin and metalloproteinase domain-containing protein 10 (Homo sapiens), O14672; recombinant ADAM10, EDANS/DABCYL FRET peptide cleavage, 3 h;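 active = inhibition above a per-campaign cutoff equal to the mean of compounds falling between control-based bounds plus 3 SD, cut at about 20% in these data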;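 note: 0% = DMSO wells while the 100% control is not disclosed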
Target sequence (O14672 214-748 limits assumed): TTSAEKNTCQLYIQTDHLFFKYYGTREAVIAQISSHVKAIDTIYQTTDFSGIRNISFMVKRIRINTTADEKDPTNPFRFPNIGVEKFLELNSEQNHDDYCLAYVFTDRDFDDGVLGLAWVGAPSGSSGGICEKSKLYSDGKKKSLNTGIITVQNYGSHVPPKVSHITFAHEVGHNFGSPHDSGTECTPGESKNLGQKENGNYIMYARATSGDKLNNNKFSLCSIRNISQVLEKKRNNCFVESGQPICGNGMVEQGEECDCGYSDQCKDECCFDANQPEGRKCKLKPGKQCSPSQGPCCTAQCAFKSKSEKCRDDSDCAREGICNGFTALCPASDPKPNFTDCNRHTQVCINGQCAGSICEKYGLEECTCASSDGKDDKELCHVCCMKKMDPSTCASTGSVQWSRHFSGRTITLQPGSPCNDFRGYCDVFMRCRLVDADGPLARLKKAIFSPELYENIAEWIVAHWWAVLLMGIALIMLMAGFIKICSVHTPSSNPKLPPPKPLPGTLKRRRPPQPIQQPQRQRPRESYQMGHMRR
CaV13 ICDI inh = Disruptors of the CACNA1D IQ motif to Ca2+-dependent inactivation inhibitor domain association, primary screening, Förster resonance energy transfer in intact living … | HEK cells, CFP/YFP FRET ICDI-IQ, plate reader, 10 min; percent FRET-ratio fall versus neutral wells | inhibition, % at 12.3 µM | actives 0.098% (n = 340,000);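 active = mean replicate inhibition of at least 30% and at least 1% of replicates passing that level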;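 note: 0% = median of the neutral control wells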
NRP1-CendR mod = modulators of CendR peptide binding to NRP-1, primary screen, biochemical, fluorescence polarization, uHTS | Neuropilin-1 (Homo sapiens), O14786 | FAM-RPARPAR peptide binding to NRP-1 | inhibition, % at 25 µM | actives 0.85% (n = 360,000);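 active = inhibition or corrected inhibition above about 18%, plus a signal ratio from 0.5 to 1.5, limit read from the data, passing the limit was not always enough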
ADAM17 inh = ADAM17 inhibitors, primary screen, biochemical, QFRET; Disintegrin and metalloproteinase domain-containing protein 17 (Homo sapiens), P78536; recombinant ADAM17, EDANS/DABCYL FRET peptide cleavage; inhibition, % at 6.95 µM; actives 0.83% (n = 370,000);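 active = inhibition above the mean of compounds lying between control limits plus 3 SD, set per campaign, cut at about 8.5% in these data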;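 note: 0% = DMSO-only wells as the low control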
FAS TE block = FAS thioesterase domain inhibitors, primary screen, biochemical, fluorescence intensity, uHTS. recombinant FAS-TE, OMFH fluorogenic substrate, fluorescence endpoint. inhibition, % at 15 µM. actives 0.67% (n = 360,000);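 active = compounds whose normalised, plate-corrected inhibition of enzyme fluorescence in the single-dose primary screen is 50% or more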;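 note: 0% = DMSO with enzyme and 100% = substrate without enzyme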
Arr AP2 block = inhibitors of beta-arrestin/AP2 binding, primary screen, biochemical, GPCR trafficking, flow cytometry. beta-arrestin 1 C-terminal peptide binding to AP2 beta2-adaptin appendage (human). actives 0.31% (n = 340,000). inhibition, % at 10 µM. FITC-arrestin peptide / GST-AP2 beads; AP2 beta2 appendage carries R879A mutation. AID 504490, 2011;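 active = inhibition above a set limit, near 3 SD of compounds lacking own fluorescence, cut at about 54% in these data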;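 note: plate controls were DMSO wells for no effect and 5 µM unlabelled arrestin peptide for full effect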
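system = GST-tagged AP2 beta2-adaptin appendage (R879A) on 4 µm glutathione beads | reagent = FITC-labelled arrestin peptide probe, 50 nM final | schedule = compound with beads 12 min RT, then probe 1 h RT | signal = HyperCyt-sampled flow cytometry, FL1 channel, ex 488/em 535 nm | read-out = percent response from loss of bead-bound FITC fluorescence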
FAS-TE inh conf = FAS thioesterase domain inhibitors, confirmation, biochemical, fluorescence intensity, single concentration; shares compounds with FAS TE block; recombinant FAS-TE, OMFH fluorogenic substrate; inhibition, % at 15 µM; actives 45% (n = 2,300); AID 624325, 2012;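 active = compounds inhibiting the enzyme by at least 50% at 15 µM in any one of the replicates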;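 note: 0% = enzyme with DMSO only and 100% = wells lacking enzyme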
* = called active by the depositor; / = no result given.

SMILES | ADAM10 inh | CaV13 ICDI inh | NRP1-CendR mod | ADAM17 inh | FAS TE block | Arr AP2 block | FAS-TE inh conf
O=C(CCNS(=O)(=O)c1ccccc1)NNC(=O)c1cccc(Cl)c1 | 7 | -2 | -19 | -1 | -1 | 24 | /
COc1cc(OC)cc(C(=O)NCC(=O)NCCN2C(=O)S/C(=C\c3ccccc3Cl)C2=O)c1 | 2 | -3 | -4 | 0 | 23 | 1 | /
COc1cc(NC(=O)c2cc3cccc(OC)c3o2)cc(C(=O)Nc2cccc(C(F)(F)F)c2)c1 | 6 | -6 | -4 | 1 | 21 | 2 | /
S=C(NCC1CCCCC1)OC1CCC12CCC(c1ccccc1)CC2 (centres undefined) | -2 | / | / | -1 | / | / | /
CC(C)C[C@H](NC(=O)c1nc[nH]c1C(=O)N[C@@H](CCCCN)C(=O)OC(C)(C)C)C(=O)OC(C)(C)C | / | / | -4 | / | -15 | 8 | /
O=c1c2ccccc2oc2cc(C#CC3(O)CCCCC3)ccc12 | -29 | -9 | -10 | 5 | 55* | -3 | 36
O=C(COc1ccc(S(=O)(=O)N2CCCCC2)cc1)Nc1ccccc1F | -7 | / | 0 | 0 | 52* | 1 | 55*
CC(C)c1ccc(CNc2ccc([N+](=O)[O-])cn2)cc1 | 13 | -9 | -5 | 6 | 6 | -3 | /
Cc1ccc(/C=C/c2ccc(=O)n(Cc3ccc(F)cc3)n2)cc1 | -65 | -1 | 7 | -22 | 50* | -1 | 39*
N/C(=N\OC(=O)CCC1CCCC1)c1cccc([N+](=O)[O-])c1 | -5 | -4 | -4 | -5 | 62* | 20 | 66*
O=C(C(=Cc1ccccc1)c1ccccc1)c1ccccc1 | 16 | -4 | 6 | 3 | 42 | / | /
CNC(=O)c1[nH]cnc1C(=O)Nc1ccc(OC)cc1 | 14 | -5 | 19 | -1 | -6 | 5 | /
Cn1nnnc1Sc1ncnc2scc(-c3ccccc3C(F)(F)F)c12 | -1 | -10 | 0 | 1 | 2 | 53 | /
Cc1ccc(S(=O)(=O)Nc2ccc3c(c2)C(=O)N([C@H](C)CO)C[C@H](C)[C@@H](CN(C)Cc2ccc(-c4ccccc4)cc2)O3)cc1 | / | / | 0 | / | 81* | 3 | 29
O=C(CC1C[C@H](C(=O)N2CCCCC2)[C@@]2(CCc3ccccc3)c3[nH]c4ccccc4c3CCN2C1=O)NCc1cccc(C(F)(F)F)c1 (some centres undefined) | -14 | -6 | -4 | -3 | 54* | -2 | 29
O=[N+]([O-])c1cccc(OCCCN2CCC(C(O)(c3ccccc3)c3ccccc3)CC2)c1 | 4 | / | / | 1 | / | / | /
O=C(Nc1nc(-c2ccc3ccccc3c2)cs1)C1CCN(S(=O)(=O)c2cccs2)CC1 | -1 | -2 | -9 | 2 | 88* | 23 | 7
Cc1ccc(S(=O)(=O)N(C)C)cc1NC(=O)C1CCCC1 | -4 | -4 | 0 | -1 | -14 | -7 | /
COc1cccc(CNC(=O)COC(=O)c2cc([N+](=O)[O-])ccc2N2CCCC2)c1 | 11 | -3 | -11 | -1 | 81* | -1 | 85*
COc1cccc(NC(C)C(=O)Nc2cc([N+](=O)[O-])ccc2Cl)c1 (centres undefined) | 0 | -7 | 2 | -3 | 56* | 40 | 58*
CC(C)c1ccc(/C=N/Nc2cc(N3CCOCC3)nc(N3CCOCC3)n2)cc1 | 2 | -5 | -6 | 2 | 89* | -5 | 90*
CCOC(=O)C1=C(C(=O)OCC)C2N(Cc3ccc(Br)cc3)c3ccccc3[C@@]23C[C@@H](C(=O)OC)N(S(=O)(=O)c2ccc(OC)cc2)C3=N1 (some centres undefined) | -11 | -9 | / | -5 | / | / | /
O=C1CC(c2cccc([N+](=O)[O-])c2)c2cc3c(cc2N1)CCC3 (centres undefined) | 12 | -5 | 6 | 1 | 51* | 6 | 33*
O=[N+]([O-])c1ccc(S(=O)(=O)N/N=C/c2ccc3c(c2)OCO3)cc1 | -5 | / | -2 | -3 | 72* | 17 | 74*
Cc1ccccc1CS(=O)(=O)Cc1ccc(C(=O)Nc2ccc(F)cc2F)o1 | -15 | / | / | -3 | / | / | /
SMILES | ADAM10 inh | CaV13 ICDI inh | NRP1-CendR mod | ADAM17 inh | FAS TE block | Arr AP2 block | FAS-TE inh conf
CCOc1cc(/C=C(\C#N)C(=O)Nc2ccccc2C(=O)O)ccc1OC(=O)c1ccc(C)cc1 | 1 | -2 | -1 | 2 | 80* | -2 | -8
CCOC(=O)C1=CCN(S(=O)(=O)c2ccccc2F)C1c1cccc(C)c1 (centres undefined) | -1 | -4 | 6 | -1 | 18 | / | /
Cc1ccc(N2CC(C)Cn3c2nc2c3c(=O)n(CC(=O)OCc3ccccc3)c(=O)n2C)cc1C (centres undefined) | -6 | -8 | 0 | -2 | 54* | 5 | 5
Cc1csc(N(C(=O)CCNC(=O)c2ccc([N+](=O)[O-])cc2)c2ccccc2)n1 | -5 | -5 | -2 | -5 | 72* | 12 | 78*
CCOc1ccc(-n2c(SCc3ccc([N+](=O)[O-])cc3)nnc2-c2ccccc2)cc1 | 2 | -6 | -1 | 0 | 63* | 2 | 56*
CCOC(=O)[C@@H]1[C@H]2COc3cc(OC)ccc3[C@H]2N2C(=O)N(c3cccc(Cl)c3)C(=O)[C@@]12C | / | / | 4 | / | 74* | 24 | 48*
